Test results from article PMC6500440 (International Journal of Nanomedicine, 2019).
Read-outs that look alike come from different tables or passages of the source.

Experiments:
[1] = Lipid solubilization assay; format: physicochemical; settings: 5.0 mg/mL LUVs in 10 mM sodium phosphate buffer pH 7.4, before addition of 22A peptide
In short: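 Phospholipid (POPC or egg sphingomyelin) chloroform stock was dried under nitrogen and hydrated in 10 mM sodium phosphate, pH 7.4. It then went through 5–7 freeze-thaw cycles and was extruded 10 times through 100 nm membranes, at 25°C for POPC and 45°C for eSM. The 5.0 mg/mL LUV suspension was read for turbidity as UV absorbance at 600 nm on a microplate spectrophotometer.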

[2] = Dynamic light scattering particle size; format: physicochemical
In short: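 LUVs (POPC or egg sphingomyelin) were made by drying the chloroform stock under nitrogen, hydrating in 10 mM sodium phosphate pH 7.4, doing 5–7 freeze-thaw cycles, and extruding 10× through 100 nm membranes (25°C POPC, 45°C eSM). For sHDL, 5.0 mg/mL lipid and peptide solutions were mixed 1:1 wt/wt (~3.75:1 molar). Samples were diluted to 1.0 mg/mL peptide, and intensity- and volume-weighted distributions were read at 25°C.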

[3] = cited from earlier work
[4] = Gel permeation chromatography; format: physicochemical
In short: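 Test peptide alone in buffer, no phospholipid, at 1, 5 and 10 mg/mL; one condition also incubated at 50°C. Analysed by size-exclusion GPC on a TSK G3000SWx column (7.8 mm×30 cm), eluted with PBS at 1.0 mL/min at ambient temperature, UV detection at 220 nm. Molecular weight was assigned from retention time.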

[5] = target: the molecule itself; experiment: SEC + other: dynamic light scattering
[6] = lipid LUV + 22A 1:1 wt/wt incubated 24 hr at 25°C
[7] = as restated in Results, no reference given
[8] = 22A 1 mg/mL in buffer without phospholipid, after incubation at 50°C
[9] = 22A in buffer without phospholipid, before dissociation

CCCCCCCC/C=C\CCCCCCCC(=O)O[C@H](COC(=O)CCCCCCCCCCCCCCC)COP(=O)([O-])OCC[N+](C)(C)C [POPC, 1-palmitoyl-2-oleoyl-sn-glycero-3-phosphocholine]
UV 600 nm absorbance (turbidity) of LUV solution [1]: 0.26
LUV diameter ([2]; extruded LUVs, 5.0 mg/mL solutions, before addition of 22A peptide): 120 nm
DLS volume (distribution, %): LUV [2, 6]: 0.1%
DLS volume (distribution, %): sHDL [2, 6]: 99.9%
DLS intensity (size, nm): LUV ([2]; lipid LUV + 22A 1:1 wt/wt incubated 24 hr at 25°C, remaining liposomes): 137.3 nm
DLS volume (distribution, %): sHDL ([2]; lipid LUV + 22A 1:1 wt/wt incubated 24 hr at 37°C): 100%
DLS volume (distribution, %): sHDL ([2]; lipid LUV + 22A 1:1 wt/wt incubated 24 hr at 50°C): 100%
transition temperature (Tm) [3, 7]: −2 °C
transition temperature (Tm) [3]: −2 °C

PVLDLFRELLNELLEALKQKLK [22A]
GPC retention time of monomeric peptide [4, 8]: 14.9 min
molecular weight corresponding to GPC retention time, monomeric peptide [4, 8]: ~ 2500 Da
association state of peptide without lipid ([4]; 22A in buffer without phospholipid, 1, 5 and 10 mg/mL, initial, GPC and DLS): self-associated
GPC retention time of self-associated peptide [4, 9]: 9.6 min
molecular weight corresponding to GPC retention time, self-associated peptide [4, 9]: ~ 145,000 Da

synthetic sphingomyelin [sSM]
transition temperature (Tm) [3, 7]: approximately 40 °C

PVLDLFRELLNELLEALKQKLK [ESP-24218 peptide (22A), ApoA-I-mimetic peptide]
binding result [5]: binds
